Reference: ChEMBL document CHEMBL1126685, “Bronchodilator activity of xanthine derivatives substituted with functional groups at the 1- or 7-position” (J Med Chem, 1993)

How the values were obtained:
[1] = target: T1, Adenosine receptor A1 (Cavia porcellus, UniProt P47745); test: Binding affinity against adenosine A1 receptor of cerebral cortex using [3H]CPX as a radioligand; type: tissue-based
T1 sequence (P47745 whole entry): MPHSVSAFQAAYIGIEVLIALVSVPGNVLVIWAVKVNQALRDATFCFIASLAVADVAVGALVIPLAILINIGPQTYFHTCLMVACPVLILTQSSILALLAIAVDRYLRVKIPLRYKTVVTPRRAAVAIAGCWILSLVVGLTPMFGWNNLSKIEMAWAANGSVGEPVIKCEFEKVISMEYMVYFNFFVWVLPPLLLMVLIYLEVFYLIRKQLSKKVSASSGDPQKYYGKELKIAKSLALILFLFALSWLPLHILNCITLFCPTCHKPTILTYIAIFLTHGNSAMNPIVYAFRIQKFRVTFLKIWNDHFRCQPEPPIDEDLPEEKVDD

[2] = organism: Cavia porcellus; test: Effective concentration required in vitro for tracheal muscle (from male Hartley guinea pigs) relaxation; type: functional; conditions: Trachea
Method in brief: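 Tracheal ring chains from male Hartley guinea pigs (300–500 g), 37 °C Krebs-Henseleit pH 7.4, 95% O2–5% CO2, 0.5 g tension, spontaneous tone; cumulative compound addition, isotonic recording.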

[3] = organism: Cavia porcellus; test: Effective concentration required in vitro for heart stimulation (right atrium) in guinea pig; type: functional; conditions: Cardiac atrium
Method in brief: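 Isolated right atrium of male Hartley guinea pigs, 25 °C Krebs-Henseleit gassed 95% O2–5% CO2, 0.5 g tension; cumulative concentrations; beating rate via cardiometer triggered by isometric contraction. EC15 = concentration raising rate 15% above unstimulated; 3–5 experiments.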

[4] = Bronchoselectivity expressed as ratio of stimulatory activity in the right atrium (EC15) to relaxant activity in the tracheal muscle (EC50); type: functional, Cardiac atrium
[5] = target: cyclic AMP phosphodiesterase (guinea pig); test: Inhibition of cyclic AMP-phosphodiesterase ( PDE) in the supernatant of tracheal muscle homogenate
[6] = target: Adenosine A2 receptor (guinea pig); test: Binding affinity against adenosine A2 receptor of striatal membrane using [3H]CGS-21680 as a radioligand
[7] = system: Cavia porcellus; test: Bronchodilatory effect, 50% inhibition of spasmogen-induced response in male Hartley guinea pigs on intraduodenal administration; type: functional
Method in brief: (§1)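 Urethane-anesthetized (1.5 g/kg ip), ventilated male Hartley guinea pigs; compound suspended in 0.5% carboxymethylcellulose given intraduodenally 5 min before iv acetylcholine 40 μg/kg (jugular, every 15 min, after three stable responses); Konzett–Rossler overflow bronchospasm and carotid-pulse heart rate followed 110 min.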

[8] = system: Cavia porcellus; test: Positive chronotropic effect, 15% increase in heart rate of male Hartley guinea pigs on intraduodenal administration (mean of 3-5 animals); type: functional; method in brief: as §1
[9] = Bronchoselectivity, ratio of positive chronotropic action (ED15) to bronchodilator action (ED50); type: functional

Row | Compound | Ki [1] | EC50 [2] | EC15 [3] | Selectivity [4] | Ki [5] | Ki [6] | ED50 [7] | ED15 [8] | Selectivity [9]
1 | CCCn1c(=O)n(C)c(=O)c2c1ncn2CCC(=O)O | > 200 µM | > 100 µM | > 100 µM | 1 | > 200 µM | > 200 µM | – | – | –
2 | CCCn1c(=O)n(C)c(=O)c2c1ncn2CC(N)=O | > 200 µM | > 100 µM | > 100 µM | 1 | 119 µM | > 200 µM | – | – | –
3 | CCCn1c(=O)n(CCCO)c(=O)c2[nH]cnc21 | 12 µM | 5.1 µM | 26.4 µM | 5.2 | 12.6 µM | 68.7 µM | – | – | –
4 | CCCn1c(=O)n(CCOCC)c(=O)c2[nH]cnc21 | 1.9 µM | 0.07 µM | 25.3 µM | 361 | 22.3 µM | 12 µM | 1.7 mg/kg | 20 mg/kg | 11.8
5 | CCCn1c(=O)n(C)c(=O)c2c1ncn2CCCO | 112 µM | 22.6 µM | > 100 µM | 4.4 | 26.2 µM | > 200 µM | – | – | –
6 | CCCn1c(=O)n(C)c(=O)c2c1ncn2CCC(N)=O | > 200 µM | > 100 µM | > 100 µM | – | – | – | – | – | –
7 | C=CCn1c(=O)c2[nH]cnc2n(CCC)c1=O | 1.7 µM | 1.6 µM | 5.4 µM | 3.4 | 27.3 µM | 11.8 µM | – | – | –
8 | CCCn1c(=O)[nH]c(=O)c2nc[nH]c21 [ENPROFYLLINE] | – | – | 18.3 µM | – | – | – | – | 95.1 mg/kg | –
9 | CCCn1c(=O)n(CC(=O)O)c(=O)c2[nH]cnc21 | > 200 µM | 41 µM | > 100 µM | 2.4 | > 200 µM | > 200 µM | – | – | –
10 | CCCn1c(=O)n(CC(C)=O)c(=O)c2[nH]cnc21 | 11.4 µM | 14.9 µM | 45.7 µM | 3.1 | 46.4 µM | > 200 µM | – | – | –
11 | CCCn1c(=O)n(C)c(=O)c2c1ncn2CCCN(C)C | > 200 µM | > 100 µM | > 100 µM | 1 | > 200 µM | > 200 µM | – | – | –
12 | CCCn1c(=O)c2nc[nH]c2n(CCC)c1=O | 0.21 µM | – | 20 µM | – | – | – | 4.69 mg/kg | 25.5 mg/kg | –
13 | C=CCCn1cnc2c1c(=O)n(C)c(=O)n2CCC | 6 µM | 16.8 µM | 30.6 µM | 1.8 | 29.9 µM | 5.6 µM | – | – | –
14 | CCCn1c(=O)n(CC#N)c(=O)c2[nH]cnc21 | 2.1 µM | 4.2 µM | 1.7 µM | – | – | – | – | – | –
15 | CCCn1c(=O)n(CCN(C)C)c(=O)c2[nH]cnc21 | 4.3 µM | 2.7 µM | > 100 µM | 37 | 9 µM | > 200 µM | 5.65 mg/kg | > 100 mg/kg | > 17.7
16 | CCCn1c(=O)n(CC(N)=O)c(=O)c2[nH]cnc21 | 39.7 µM | > 100 µM | > 100 µM | – | – | – | – | – | –
17 | CCCn1c(=O)n(C)c(=O)c2c1ncn2CC#N | 6.6 µM | 35.3 µM | > 100 µM | 2.8 | 16.5 µM | 12.8 µM | – | – | –
18 | CCCn1c(=O)n(C)c(=O)c2c1ncn2CCN(C)C | > 200 µM | > 100 µM | > 100 µM | 1 | 53 µM | > 200 µM | – | – | –
19 | CCCn1c(=O)n(C)c(=O)c2[nH]cnc21 | – | 1.6 µM | 3.3 µM | 2.1 | – | 8 µM | 4.44 mg/kg | 5.7 mg/kg | 1.3
